In ChEMBL document CHEMBL3272327, “Hypocholesterolemic activity of 1,3-bis(substituted phenoxy)-2-propanones” (J Med Chem, 1976):

What was measured:
Rattus norvegicus [1] = assay: Decrease in lipase level in rat liver at 10 mg/kg/day administered for 16 days (reference value: 100 +/- 39%); format: functional; parameters: scale not given: the % may be the effect or the level left
Rattus norvegicus [2] = assay: Hypocholesterolemic activity in rat assessed as [14C]palmitic acid level in small intestine at 10 mg/kg/day administered for 1 week measured after 22 hrs on day 7 by scintillation counting analysis (reference value: 4.43 +/- 1.43%); format: functional
How it was run: (§1)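 Male Sprague-Dawley rats on lab chow dosed orally once daily for 1 week at 10 mg/kg/day, suspended in 1% CMC, or given vehicle alone. On day 7, 5 μCi [1-14C]palmitic acid given orally. Killed after 22 hr; organs made into 10% water homogenates. Aliquots of 0.1 cc of homogenate, urine, blood or feces were digested and scintillation counted. Output is % of dose per tissue, N = 6.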

Rattus norvegicus [3] = assay: Effect on brain weight in rat at 5 mg/kg/day administered for 16 days measured 24 hrs after last drug dosage relative to total body weight (reference value: 0.67 +/- 0.05%); format: ADME, organism-based; details: in vivo
Rattus norvegicus [4] = assay: Hypocholesterolemic activity in Sprague-Dawley rat assessed as serum cholesterol level at 1 mg/kg/day, po administered via intubation measured on day 16 by Liebermann-Burchard reaction (reference value: 100 +/- 8%); format: functional
Rattus norvegicus [5] = assay: Hypocholesterolemic activity in rat assessed as [14C]cholesterol level in chyme at 10 mg/kg/day administered for 1 week measured after 22 hrs on day 7 by scintillation counting analysis (reference value: 8.72 +/- 4.95%); format: functional
How it was run: (§2)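 Male rats were dosed orally for 1 week (10 mg/kg/day) or with 1% CMC. On day 7 they received 5 μCi [4-14C]cholesterol orally and were killed after 22 hr. Organs were homogenized (10% in water); 0.1-cc aliquots of homogenate, urine, blood or feces were digested with Protosol. Samples were counted in toluene/Triton X-100 (2:1) scintillant with 0.4% PPO and 0.01% POPOP. Results are % of dose per tissue, N = 6.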

Rattus norvegicus [6] = assay: Hypocholesterolemic activity in Sprague-Dawley rat assessed as serum cholesterol level at 10 mg/kg/day, po administered via intubation measured on day 16 by Liebermann-Burchard reaction (reference value: 100%); format: functional
Rattus norvegicus [7] = assay: Effect on body weight in rat at 10 mg/kg/day administered for 16 days measured on day 7 (reference value: 173 +/- 12 gms); format: ADME, organism-based; details: in vivo, 384 h
How it was run: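 Male Sprague-Dawley rats with chow and water ad libitum. Compound suspended in 1% CMC-water and given orally by intubation needle at 11:00 a.m., 1, 5, 10 or 50 mg/kg/day, for 16 days. Body weight (g) recorded on days 0, 7 and 16. N = 8.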

Rattus norvegicus [8] = assay: Effect on spleen weight in rat at 10 mg/kg/day administered for 16 days measured 24 hrs after last drug dosage relative to total body weight (reference value: 0.55 +/- 0.12%); format: ADME, organism-based; details: in vivo
Rattus norvegicus [9] = assay: Effect on testes weight in rat at 10 mg/kg/day administered for 16 days measured 24 hrs after last drug dosage relative to total body weight (reference value: 1.08 to 1.10%); format: ADME, organism-based, Testis; details: in vivo
Rattus norvegicus [10] = assay: Effect on lipid content in rat liver at 10 mg/kg/day administered for 16 days (reference value: 100 +/- 16%); format: ADME, organism-based; details: in vivo, 384 h
Rattus norvegicus [11] = assay: Hypocholesterolemic activity in rat assessed as [14C]palmitic acid level in urine at 10 mg/kg/day administered for 1 week measured after 22 hrs on day 7 by scintillation counting analysis (reference value: 3.31 +/- 1.37%); format: functional; how it was run: as §1
Rattus norvegicus [12] = assay: Increase in lipase level in rat serum at 10 mg/kg/day administered for 16 days relative to control; format: functional
How it was run: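 Male Sprague-Dawley rats on rodent chow and water ad libitum; compound suspended in 1% CMC-H2O, 10 mg/kg/day by oral intubation, dose set from weekly weights; controls given 1% CMC. Serum lipase measured with a commercial serum lipase kit after 16 days of dosing; value given as percent of control, N = 8; p by Student's t test.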

Rattus norvegicus [13] = assay: Hypocholesterolemic activity in rat assessed as [14C]cholesterol level in small intestine at 10 mg/kg/day administered for 1 week measured after 22 hrs on day 7 by scintillation counting analysis (reference value: 22.09 +/- 5.68%); format: functional; how it was run: as §2
Rattus norvegicus [14] = assay: Effect on liver weight in rat at 1 mg/kg/day administered for 16 days measured 24 hrs after last drug dosage relative to total body weight (reference value: 4.22 +/- 0.29%); format: ADME, organism-based; details: in vivo
Rattus norvegicus [15] = assay: Effect on food intake in rat at 50 mg/kg/day measured during first week (reference value: 19.1 +/- 1.7 gms); format: ADME, organism-based; details: in vivo
How it was run: (§3)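 Male rats dosed orally at 1, 5, 10 or 50 mg/kg/day in 1% CMC. Average food intake in grams per rat per week measured over a 2-week period, first and second weeks reported separately. N = 8, Student's t test against the 1% CMC control.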

Rattus norvegicus [16] = assay: Hypocholesterolemic activity in rat assessed as [14C]cholesterol level in stomach at 10 mg/kg/day administered for 1 week measured after 22 hrs on day 7 by scintillation counting analysis (reference value: 8.87 +/- 4.00%); format: functional; how it was run: as §2
Rattus norvegicus [17] = assay: Hypocholesterolemic activity in rat assessed as [14C]palmitic acid level in lung at 10 mg/kg/day administered for 1 week measured after 22 hrs on day 7 by scintillation counting analysis (reference value: 0.53 +/- 0.15%); format: functional; how it was run: as §1
Rattus norvegicus [18] = assay: Effect on liver weight in rat at 50 mg/kg/day administered for 16 days measured 24 hrs after last drug dosage relative to total body weight (reference value: 4.22 +/- 0.29%); format: ADME, organism-based; details: in vivo
Rattus norvegicus [19] = assay: Hypocholesterolemic activity in rat assessed as [14C]palmitic acid level in heart at 10 mg/kg/day administered for 1 week measured after 22 hrs on day 7 by scintillation counting analysis (reference value: 0.23 +/- 0.10%); format: functional; how it was run: as §1
Rattus norvegicus [20] = assay: Hypocholesterolemic activity in Sprague-Dawley rat assessed as serum cholesterol level at 50 mg/kg/day, po administered via intubation measured on day 4 by Liebermann-Burchard reaction (reference value: 100 +/- 7%); format: functional
Rattus norvegicus [21] = assay: Effect on RNA content in rat liver at 10 mg/kg/day administered for 16 days (reference value: 100 +/- 8%); format: ADME, organism-based; details: in vivo, 384 h
Rattus norvegicus [22] = assay: Hypocholesterolemic activity in rat assessed as [14C]cholesterol level in brain at 10 mg/kg/day administered for 1 week measured after 22 hrs on day 7 by scintillation counting analysis (reference value: 0.12 +/- 0.04%); format: functional; how it was run: as §2
Rattus norvegicus [23] = assay: Effect on food intake in rat at 50 mg/kg/day measured during second week (reference value: 23.4 +/- 1.8 gms); format: ADME, organism-based; details: in vivo; how it was run: as §3
Rattus norvegicus [24] = assay: Effect on vas deferens and epididymis weight in rat at 50 mg/kg/day administered for 16 days measured 24 hrs after last drug dosage relative to total body weight (reference value: 0.22 +/- 0.04%); format: ADME, organism-based; details: in vivo
Rattus norvegicus [25] = assay: Effect on vesicular gland weight in rat at 1 mg/kg/day administered for 16 days measured 24 hrs after last drug dosage relative to total body weight (reference value: 0.10 +/- 0.04%); format: ADME, organism-based; details: in vivo
Rattus norvegicus [26] = assay: Effect on food intake in rat at 5 mg/kg/day measured during second week (reference value: 23.4 +/- 1.8 gms); format: ADME, organism-based; details: in vivo; how it was run: as §3
Rattus norvegicus [27] = assay: Hypocholesterolemic activity in Sprague-Dawley rat assessed as serum cholesterol level at 5 mg/kg/day, po administered via intubation measured on day 10 by Liebermann-Burchard reaction (reference value: 100 +/- 7%); format: functional

Cc1ccc(OCC(=O)COc2ccc(C)cc2)cc1 gave an Activity (Rattus norvegicus [1]) of 68%, an Activity (Rattus norvegicus [2]) of 6.05% and an Activity (Rattus norvegicus [3]) of 0.73%. It also gave an Activity (Rattus norvegicus [4]) of 46%, an Activity (Rattus norvegicus [5]) of 9.21% and an Activity (Rattus norvegicus [6]) of 58%. The Activity (Rattus norvegicus [7]) was 164 g, the Activity (Rattus norvegicus [8]) was 0.6% and the Activity (Rattus norvegicus [9]) was 1.13%. For the same compound, the Activity (Rattus norvegicus [10]) was 88%, the Activity (Rattus norvegicus [11]) was 1.82% and the “fold change (FC)” value (Rattus norvegicus [12]) was 2. For the same compound, the Activity (Rattus norvegicus [13]) was 22.56%, the Activity (Rattus norvegicus [14]) was 4% and the Activity (Rattus norvegicus [15]) was 18.9 g. For the same compound, the Activity (Rattus norvegicus [16]) was 3.36%, the Activity (Rattus norvegicus [17]) was 0.5% and the Activity (Rattus norvegicus [18]) was 4.57%. For the same compound, the Activity (Rattus norvegicus [19]) was 0.26%, the Activity (Rattus norvegicus [20]) was 86% and the Activity (Rattus norvegicus [21]) was 104%. The Activity (Rattus norvegicus [22]) was 0.16%, the Activity (Rattus norvegicus [23]) was 28.2 g and the Activity (Rattus norvegicus [24]) was 0.25%. For the same compound, the Activity (Rattus norvegicus [25]) was 0.19%, the Activity (Rattus norvegicus [26]) was 28.8 g and the Activity (Rattus norvegicus [27]) was 58%.
